Experiments:
[1] = biological target: LIM domain kinase 1 (Homo sapiens) (UniProt P53667); assay: Inhibition of LIMK1 at 1 uM
In short: (§1)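 Single-concentration screen on the Ambit KINOMEscan platform, run against a panel of 250–400 kinases. Per-kinase inhibition was also summarized as S(90), the fraction of kinases inhibited by more than 90%.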

[2] = biological target: MAP kinase-activated protein kinase 2 (Homo sapiens) (UniProt P49137); assay: Inhibition of MAPKAPK2 at 1 uM
[3] = biological target: MAP kinase-interacting serine/threonine-protein kinase 1 (Homo sapiens) (UniProt Q9BUB5); assay: Inhibition of MKNK1 at 1 uM
[4] = biological target: Mitogen-activated protein kinase 11 (Homo sapiens) (UniProt Q15759); assay: Inhibition of p38-beta at 1 uM
[5] = biological target: Platelet-derived growth factor receptor beta (Homo sapiens) (UniProt P09619); assay: Inhibition of PDGFRB at 1 uM
[6] = biological target: Serine/threonine-protein kinase RIO2 (Homo sapiens) (UniProt Q9BVS4); assay: Inhibition of RIOK2 at 1 uM
[7] = biological target: T1, Uncharacterized serine/threonine-protein kinase SBK3 (Homo sapiens) (UniProt P0C264); assay: Inhibition of SgK110 at 1 uM
T1 sequence (whole entry): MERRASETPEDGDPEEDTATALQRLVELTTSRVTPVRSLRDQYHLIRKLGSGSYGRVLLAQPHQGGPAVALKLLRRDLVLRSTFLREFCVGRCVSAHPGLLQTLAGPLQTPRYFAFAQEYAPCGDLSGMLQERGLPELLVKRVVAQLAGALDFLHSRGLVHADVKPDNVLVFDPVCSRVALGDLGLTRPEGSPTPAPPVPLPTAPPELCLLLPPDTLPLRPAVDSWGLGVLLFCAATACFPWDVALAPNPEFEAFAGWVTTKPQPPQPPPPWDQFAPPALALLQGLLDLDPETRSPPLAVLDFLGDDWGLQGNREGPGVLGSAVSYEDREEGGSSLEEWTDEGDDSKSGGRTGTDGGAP

[8] = biological target: ALK tyrosine kinase receptor (Homo sapiens, UniProt Q9UM73); assay: Inhibition of ALK by time-resolved fluorescence assay
In short: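 Baculovirus-expressed ALK (30 ng/ml) on plates coated with GST–PLC-gamma substrate in TBS. Reaction ran 15 min at 37 °C. Europium-labeled anti-phosphotyrosine antibody was added for 1 h at 37 °C, then enhancement solution for 30 min, and TRF was read. IC50 came from a variable-slope sigmoidal fit of % inhibition vs log concentration.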

[9] = biological target: T2, Activin receptor type-1 (Homo sapiens) (UniProt Q04771); assay: Inhibition of ACVR1 at 1 uM
T2 sequence (whole entry): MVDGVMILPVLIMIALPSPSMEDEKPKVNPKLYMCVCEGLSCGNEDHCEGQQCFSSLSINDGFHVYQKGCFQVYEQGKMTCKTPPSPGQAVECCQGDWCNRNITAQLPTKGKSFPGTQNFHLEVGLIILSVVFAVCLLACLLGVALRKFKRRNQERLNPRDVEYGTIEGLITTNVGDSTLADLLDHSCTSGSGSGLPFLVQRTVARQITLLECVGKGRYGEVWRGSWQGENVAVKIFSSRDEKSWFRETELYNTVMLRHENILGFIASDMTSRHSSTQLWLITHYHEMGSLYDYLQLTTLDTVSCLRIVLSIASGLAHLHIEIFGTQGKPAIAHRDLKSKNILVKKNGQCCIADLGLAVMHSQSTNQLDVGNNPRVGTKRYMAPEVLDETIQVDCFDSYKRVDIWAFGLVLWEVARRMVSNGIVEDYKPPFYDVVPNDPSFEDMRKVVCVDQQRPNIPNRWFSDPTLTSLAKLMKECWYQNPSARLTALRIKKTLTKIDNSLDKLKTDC
In short: (§2)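 Ambit KINOMEscan screen at a single concentration across a 250–400 kinase panel, recorded as percent inhibition. Selectivity was expressed as S(90), the fraction of kinases inhibited >90%.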

[10] = biological target: Bone morphogenetic protein receptor type-1A (Homo sapiens) (UniProt P36894); assay: Inhibition of BMPR1A at 1 uM; in short: as §2
[11] = system: Epidermal growth factor receptor (Homo sapiens), P00533 [G719C]; assay: Inhibition of EGFR G719C mutant at 1 uM; format: protein assay
In short: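 Single-concentration screen using Ambit Bioscience KINOMEscan technology across a panel of 250–400 kinases. Per-kinase inhibition from this screen was summarized as S(90), the fraction of kinases inhibited by more than 90%.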

[12] = biological target: Mitogen-activated protein kinase 7 (Homo sapiens) (UniProt Q13164); assay: Inhibition of ERK5 at 1 uM
[13] = biological target: Vascular endothelial growth factor receptor 1 (Homo sapiens) (UniProt P17948); assay: Inhibition of FLT1 at 1 uM; in short: as §1
[14] = biological target: T3, Rhodopsin kinase GRK7 (Homo sapiens) (UniProt Q8WTQ7); assay: Inhibition of GRK7 at 1 uM
T3 sequence (whole entry): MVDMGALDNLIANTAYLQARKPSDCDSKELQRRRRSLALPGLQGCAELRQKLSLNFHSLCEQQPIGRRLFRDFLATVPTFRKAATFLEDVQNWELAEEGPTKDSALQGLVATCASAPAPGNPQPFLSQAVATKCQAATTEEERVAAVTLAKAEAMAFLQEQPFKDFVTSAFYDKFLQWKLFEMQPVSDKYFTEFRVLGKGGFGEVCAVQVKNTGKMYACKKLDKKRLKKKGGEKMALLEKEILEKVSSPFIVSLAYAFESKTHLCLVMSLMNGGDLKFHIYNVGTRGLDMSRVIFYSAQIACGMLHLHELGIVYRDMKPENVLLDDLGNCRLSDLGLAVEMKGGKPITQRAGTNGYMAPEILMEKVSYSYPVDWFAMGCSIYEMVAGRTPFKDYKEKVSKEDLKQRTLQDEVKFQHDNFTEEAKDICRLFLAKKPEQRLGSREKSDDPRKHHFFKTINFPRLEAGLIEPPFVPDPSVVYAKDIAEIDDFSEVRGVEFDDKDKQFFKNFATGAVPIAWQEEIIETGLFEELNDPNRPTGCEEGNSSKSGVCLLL

[15] = biological target: Glycogen synthase kinase-3 beta (Homo sapiens) (UniProt P49841); assay: Inhibition of GSK3B at 1 uM; in short: as §1

ALK tyrosine kinase receptor, sequence (Q9UM73 whole entry): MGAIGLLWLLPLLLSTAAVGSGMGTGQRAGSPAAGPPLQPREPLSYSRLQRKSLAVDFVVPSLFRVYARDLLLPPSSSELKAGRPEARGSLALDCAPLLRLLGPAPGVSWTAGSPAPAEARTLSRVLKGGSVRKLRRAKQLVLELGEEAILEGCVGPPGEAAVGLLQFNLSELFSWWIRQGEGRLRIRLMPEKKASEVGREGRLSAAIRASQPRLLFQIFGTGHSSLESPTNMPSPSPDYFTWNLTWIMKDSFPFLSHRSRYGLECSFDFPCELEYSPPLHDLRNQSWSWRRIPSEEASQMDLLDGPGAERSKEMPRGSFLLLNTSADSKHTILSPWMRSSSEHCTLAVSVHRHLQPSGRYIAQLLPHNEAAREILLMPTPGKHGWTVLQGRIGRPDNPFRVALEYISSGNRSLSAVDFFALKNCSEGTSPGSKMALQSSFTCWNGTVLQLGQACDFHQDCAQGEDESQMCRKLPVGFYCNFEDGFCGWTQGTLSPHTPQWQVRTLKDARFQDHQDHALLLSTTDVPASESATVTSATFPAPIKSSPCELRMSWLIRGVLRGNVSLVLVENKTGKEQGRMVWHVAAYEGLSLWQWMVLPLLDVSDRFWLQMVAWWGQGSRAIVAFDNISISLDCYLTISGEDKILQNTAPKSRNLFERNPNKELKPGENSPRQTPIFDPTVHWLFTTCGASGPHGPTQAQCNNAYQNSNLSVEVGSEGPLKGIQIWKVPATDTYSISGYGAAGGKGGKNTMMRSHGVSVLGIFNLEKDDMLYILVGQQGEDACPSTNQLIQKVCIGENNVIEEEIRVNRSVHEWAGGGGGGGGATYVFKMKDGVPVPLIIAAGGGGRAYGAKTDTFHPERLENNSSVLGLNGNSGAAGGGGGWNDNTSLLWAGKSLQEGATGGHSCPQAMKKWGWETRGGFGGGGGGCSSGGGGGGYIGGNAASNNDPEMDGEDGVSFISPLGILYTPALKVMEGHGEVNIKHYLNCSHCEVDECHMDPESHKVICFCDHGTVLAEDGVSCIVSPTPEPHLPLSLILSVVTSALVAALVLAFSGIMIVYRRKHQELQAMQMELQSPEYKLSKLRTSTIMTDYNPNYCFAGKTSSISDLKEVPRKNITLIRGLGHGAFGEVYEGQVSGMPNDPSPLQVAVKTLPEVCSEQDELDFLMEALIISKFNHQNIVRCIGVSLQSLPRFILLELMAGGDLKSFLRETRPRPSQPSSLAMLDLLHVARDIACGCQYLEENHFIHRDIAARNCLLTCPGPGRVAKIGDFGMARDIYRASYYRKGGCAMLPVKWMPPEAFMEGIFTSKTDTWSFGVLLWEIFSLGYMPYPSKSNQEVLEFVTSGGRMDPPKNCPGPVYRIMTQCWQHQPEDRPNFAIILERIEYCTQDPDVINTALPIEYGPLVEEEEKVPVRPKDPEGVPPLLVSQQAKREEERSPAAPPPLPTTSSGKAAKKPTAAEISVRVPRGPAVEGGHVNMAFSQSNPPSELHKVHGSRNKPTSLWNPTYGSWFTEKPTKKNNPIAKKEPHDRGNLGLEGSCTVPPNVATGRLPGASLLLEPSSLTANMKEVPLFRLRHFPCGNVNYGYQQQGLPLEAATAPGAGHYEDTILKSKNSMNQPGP
Mitogen-activated protein kinase 7 (Homo sapiens), sequence (Q13164 2-816 limits assumed): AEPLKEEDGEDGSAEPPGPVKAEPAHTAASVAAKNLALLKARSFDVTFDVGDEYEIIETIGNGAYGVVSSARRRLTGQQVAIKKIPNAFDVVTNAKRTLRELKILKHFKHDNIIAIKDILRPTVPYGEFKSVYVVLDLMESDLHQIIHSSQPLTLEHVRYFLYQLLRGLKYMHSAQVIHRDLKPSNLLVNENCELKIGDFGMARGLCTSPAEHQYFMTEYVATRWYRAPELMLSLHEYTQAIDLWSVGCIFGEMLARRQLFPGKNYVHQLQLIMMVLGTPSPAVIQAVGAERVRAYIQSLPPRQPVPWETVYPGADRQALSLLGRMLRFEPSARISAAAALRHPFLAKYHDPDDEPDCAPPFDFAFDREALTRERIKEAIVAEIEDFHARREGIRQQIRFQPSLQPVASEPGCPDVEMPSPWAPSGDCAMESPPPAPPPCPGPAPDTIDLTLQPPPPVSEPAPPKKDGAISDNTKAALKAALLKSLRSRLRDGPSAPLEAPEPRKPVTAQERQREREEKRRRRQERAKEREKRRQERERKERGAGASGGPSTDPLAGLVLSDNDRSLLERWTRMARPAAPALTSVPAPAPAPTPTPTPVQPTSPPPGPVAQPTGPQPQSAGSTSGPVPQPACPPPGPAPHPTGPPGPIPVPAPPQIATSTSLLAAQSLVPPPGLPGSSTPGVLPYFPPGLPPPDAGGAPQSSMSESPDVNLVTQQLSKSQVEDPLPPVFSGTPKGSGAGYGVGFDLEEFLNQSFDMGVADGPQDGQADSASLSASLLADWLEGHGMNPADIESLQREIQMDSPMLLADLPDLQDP
Mitogen-activated protein kinase 11 (Homo sapiens), sequence (Q15759 whole entry): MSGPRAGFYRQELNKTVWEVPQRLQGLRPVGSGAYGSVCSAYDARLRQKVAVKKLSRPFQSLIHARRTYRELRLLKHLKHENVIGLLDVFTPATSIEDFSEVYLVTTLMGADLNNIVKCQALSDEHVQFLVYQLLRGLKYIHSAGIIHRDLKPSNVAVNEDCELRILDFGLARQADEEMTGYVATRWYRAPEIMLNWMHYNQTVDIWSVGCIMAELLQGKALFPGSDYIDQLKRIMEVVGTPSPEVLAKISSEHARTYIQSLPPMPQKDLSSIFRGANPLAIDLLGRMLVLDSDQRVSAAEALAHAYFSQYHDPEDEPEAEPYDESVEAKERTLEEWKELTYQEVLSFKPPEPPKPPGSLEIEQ
Serine/threonine-protein kinase RIO2 (Homo sapiens), sequence (Q9BVS4 whole entry, looked up): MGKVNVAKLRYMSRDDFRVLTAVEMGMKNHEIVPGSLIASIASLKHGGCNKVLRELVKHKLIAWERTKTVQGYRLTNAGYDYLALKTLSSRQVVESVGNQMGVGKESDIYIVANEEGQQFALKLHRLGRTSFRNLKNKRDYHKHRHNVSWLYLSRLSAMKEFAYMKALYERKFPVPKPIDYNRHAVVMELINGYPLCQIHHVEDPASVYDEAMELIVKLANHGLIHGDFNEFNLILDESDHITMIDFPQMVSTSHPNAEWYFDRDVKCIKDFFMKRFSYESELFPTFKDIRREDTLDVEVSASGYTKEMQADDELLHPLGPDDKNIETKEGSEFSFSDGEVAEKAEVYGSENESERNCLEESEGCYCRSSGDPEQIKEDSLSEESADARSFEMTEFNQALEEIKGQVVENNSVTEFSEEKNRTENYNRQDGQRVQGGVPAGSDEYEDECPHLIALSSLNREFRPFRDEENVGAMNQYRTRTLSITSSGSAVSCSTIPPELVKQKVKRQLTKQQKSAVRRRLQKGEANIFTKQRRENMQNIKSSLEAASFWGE
Epidermal growth factor receptor (Homo sapiens), P00533 [G719C], sequence (P00533 whole entry G719C): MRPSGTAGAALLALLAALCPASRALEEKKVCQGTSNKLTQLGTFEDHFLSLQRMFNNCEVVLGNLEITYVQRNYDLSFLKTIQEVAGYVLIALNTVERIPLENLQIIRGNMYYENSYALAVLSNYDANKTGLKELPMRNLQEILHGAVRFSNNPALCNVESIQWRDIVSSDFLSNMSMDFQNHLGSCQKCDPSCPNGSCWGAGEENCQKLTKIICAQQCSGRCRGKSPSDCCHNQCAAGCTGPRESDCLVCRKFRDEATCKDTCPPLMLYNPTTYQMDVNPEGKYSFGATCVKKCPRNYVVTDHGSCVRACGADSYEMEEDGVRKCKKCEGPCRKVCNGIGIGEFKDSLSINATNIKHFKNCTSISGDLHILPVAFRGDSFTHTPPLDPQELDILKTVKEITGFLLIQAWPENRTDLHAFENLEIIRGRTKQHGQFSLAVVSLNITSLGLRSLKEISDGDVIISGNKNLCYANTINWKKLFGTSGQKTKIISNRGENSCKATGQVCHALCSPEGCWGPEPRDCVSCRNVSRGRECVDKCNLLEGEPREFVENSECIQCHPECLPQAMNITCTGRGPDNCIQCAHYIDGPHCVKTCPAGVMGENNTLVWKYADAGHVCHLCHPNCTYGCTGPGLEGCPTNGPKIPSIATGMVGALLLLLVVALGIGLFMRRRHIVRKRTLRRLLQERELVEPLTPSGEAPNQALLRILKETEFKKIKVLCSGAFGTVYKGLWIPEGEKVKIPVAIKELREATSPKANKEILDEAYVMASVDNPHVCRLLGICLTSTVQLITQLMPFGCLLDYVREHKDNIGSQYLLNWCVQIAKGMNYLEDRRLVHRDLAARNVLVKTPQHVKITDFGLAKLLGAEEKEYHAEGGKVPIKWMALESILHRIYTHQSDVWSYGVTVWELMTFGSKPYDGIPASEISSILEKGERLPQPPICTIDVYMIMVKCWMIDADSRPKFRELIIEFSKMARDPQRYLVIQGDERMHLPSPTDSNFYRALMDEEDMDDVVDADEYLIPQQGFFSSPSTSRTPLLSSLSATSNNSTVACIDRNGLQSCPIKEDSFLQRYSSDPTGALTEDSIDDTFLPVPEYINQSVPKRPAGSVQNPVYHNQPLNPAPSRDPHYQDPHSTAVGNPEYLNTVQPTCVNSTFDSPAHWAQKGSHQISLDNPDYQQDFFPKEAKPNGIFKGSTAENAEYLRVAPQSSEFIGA
MAP kinase-activated protein kinase 2 (Homo sapiens), sequence (P49137 whole entry, looked up): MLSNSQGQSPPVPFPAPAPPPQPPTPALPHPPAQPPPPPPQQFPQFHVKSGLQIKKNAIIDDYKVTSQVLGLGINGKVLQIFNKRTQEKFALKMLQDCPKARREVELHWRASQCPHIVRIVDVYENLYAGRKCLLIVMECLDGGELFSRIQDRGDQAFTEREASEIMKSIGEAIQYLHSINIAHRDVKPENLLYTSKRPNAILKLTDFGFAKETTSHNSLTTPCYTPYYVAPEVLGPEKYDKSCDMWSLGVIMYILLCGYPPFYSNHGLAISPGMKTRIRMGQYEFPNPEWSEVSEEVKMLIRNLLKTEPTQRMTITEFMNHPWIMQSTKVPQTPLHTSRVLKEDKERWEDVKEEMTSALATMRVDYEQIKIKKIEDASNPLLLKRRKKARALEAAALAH

SMILES | inhibition [1] [%] | inhibition [2] [%] | inhibition [3] [%] | inhibition [4] [%] | inhibition [5] [%] | inhibition [6] [%] | inhibition [7] [%] | IC50 [8] [nM] | inhibition [9] [%] | inhibition [10] [%] | inhibition [11] [%] | inhibition [12] [%] | inhibition [13] [%] | inhibition [14] [%] | inhibition [15] [%]
CN1CCN(c2ccc(-c3cnc4c(c3)N(Cc3cc(Cl)ccc3Cl)CCN4)cn2)CC1 | < 50 | < 50 | < 50 | < 50 | < 50 | < 50 | < 50 | 11 | < 50 | < 50 | < 50 | < 50 | < 50 | < 50 | < 50
CN1CCN(c2ccc(-c3cnc4c(c3)N(Cc3cc(Cl)ccc3C(F)(F)F)CCN4)cn2)CC1 | < 50 | < 50 | < 50 | < 50 | < 50 | < 50 | < 50 | – | < 50 | < 50 | < 50 | < 50 | < 50 | < 50 | < 50
CN1CCN(c2ccc(-c3cnc4c(c3)N(Cc3c(F)ccc(F)c3Cl)CCN4)cn2)CC1 | < 50 | < 50 | < 50 | < 50 | < 50 | < 50 | < 50 | – | < 50 | < 50 | < 50 | < 50 | < 50 | < 50 | < 50
O=C(c1ccc(-c2cnc3c(c2)N(Cc2cc(Cl)ccc2C(F)(F)F)CCN3)cc1)N1CCC(N2CCCC2)CC1 | < 50 | – | – | < 50 | 76.4 | – | – | 10 | < 50 | < 50 | < 50 | – | < 50 | – | < 50
COC1CCN(C(=O)c2ccc(-c3cnc4c(c3)N(Cc3cc(Cl)ccc3C(F)(F)F)CCN4)cc2)CC1 | < 50 | – | – | < 50 | < 50 | – | – | 40 | < 50 | < 50 | < 50 | – | < 50 | – | < 50
FC(F)(F)c1ccc(Cl)cc1CN1CCNc2ncc(-c3ccnc(N4CCNCC4)c3)cc21 | < 50 | < 50 | < 50 | < 50 | 92 | < 50 | 96 | 10 | < 50 | < 50 | < 50 | < 50 | < 50 | 67 | < 50
CN1CCN(c2ccc(-c3cnc4c(c3)N(Cc3cc(F)ccc3F)CCN4)cn2)CC1 | < 50 | < 50 | < 50 | < 50 | < 50 | < 50 | < 50 | 33 | < 50 | < 50 | < 50 | < 50 | < 50 | < 50 | < 50
O=C(c1ccc(-c2cnc3c(c2)N(Cc2cc(Cl)ccc2C(F)(F)F)CCN3)cc1)N1CCCCC1 | < 50 | – | – | < 50 | < 50 | – | – | 121 | < 50 | < 50 | < 50 | – | < 50 | – | < 50
CC(=O)N1CCN(c2cc(-c3cnc4c(c3)N(Cc3cc(Cl)ccc3C(F)(F)F)CCN4)ccn2)CC1 | < 50 | < 50 | < 50 | < 50 | < 50 | < 50 | 71 | 17 | < 50 | < 50 | < 50 | < 50 | < 50 | < 50 | < 50
O=C(O)c1ccc(-c2cnc3c(c2)N(Cc2cc(Cl)ccc2C(F)(F)F)CCN3)cc1 | < 50 | – | – | < 50 | < 50 | – | – | 1300 | < 50 | < 50 | < 50 | – | < 50 | – | < 50

Source: ChEMBL document CHEMBL1165965, “Synthesis and structure-activity relationships of 1,2,3,4-tetrahydropyrido[2,3-b]pyrazines as potent and selective inhibitors of the anaplastic lymphoma kinase” (Bioorg Med Chem, 2010)
